# Source: PubChem (several laboratories)
# UCH37 DUB inh = human UCH37 deubiquitinating enzyme inhibition; Q9Y5K5; purified proteasome/UCH37, Ub-AMC cleavage fluorescence; inhibition, % (test concentration not listed); actives 0.33% (n = 330,000); AID 588478;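 active = mean inhibition over replicate wells above about 20%, limit read from the data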;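 also: 0% = compound-free wells with enzyme and 100% = wells lacking proteasome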
#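 Schedule: 30 min plus 25 min, room temperature / Material: human UCH37 within purified proteasomes / Technique: AMC fluorescence intensity at 355/460 nm / Buffer or medium: pH 7.4 Tris-HCl (50 mM) with ovalbumin, ATP-MgCl2, DTT / Controls: wells without proteasome as full block, compound-free enzyme plus substrate as uninhibited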
# PLC-gamma1 inh = blocks human PLC-gamma1 enzyme activity | purified PLC-gamma1, fluorogenic substrate, fluorescence | inhibition, % at 12.2 µM | actives 0.84% (n = 370,000); in the data active = inhibition above about 9.5%
# PLCb3 inh = blocks human PLC-beta3 enzyme activity; Q01970; Purified PLC-beta3, fluorogenic substrate, fluorescence; inhibition, % at 12.2 µM; actives 0.18% (n = 370,000);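 also: 0% = median of compound wells on plate and 100% = full blocker control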
# Rpn11 block = inhibitors of human proteasome Rpn11. O00487. human 26S proteasome, Ub4-pepOG fluorescence polarization; 20S core pre-blocked with epoxomicin. inhibition, % at 20 µM. actives 0.59% (n = 360,000). AID 588493;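 active = inhibition at 20 µM, scaled to each plate's controls, above about 33%, limit read from the data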
# PLCgamma1 ctr = counter-screen for PLC-beta3 inhibitors: inhibitors of human PLC-gamma1; shares compounds with PLC-gamma1 inh; purified PLC-gamma1, fluorogenic substrate, fluorescence; inhibition, % at 12.3 µM; actives 3.1% (n = 3,300); AID 743258; in the data active = inhibition above about 9.5%
# PLCbeta3 conf = confirmation of human PLC-beta3 inhibitors; shares compounds with PLC-gamma1 inh; purified PLC-beta3, fluorogenic substrate fluorescence; inhibition, % at 12.3 µM; actives 1% (n = 3,300); AID 743261
# * marks the source's active call; other numbers are inactive results; · = no result given. A selection: hits, their analogues and other compounds. The true share with any hit is near 1.7%. Rule as the data show it, unless noted: active = inhibition above about 11%; inactive = the rest.
SMILES,UCH37 DUB inh,PLC-gamma1 inh,PLCb3 inh,Rpn11 block,PLCgamma1 ctr,PLCbeta3 conf
COc1cccc(-c2noc(C(C)n3nc(C)c([N+](=O)[O-])c3C)n2)c1 (stereo not drawn),1,11*,8,-8,-6,-3
Cc1cccc(NC(=S)NN=Cc2cccc([N+](=O)[O-])c2)c1,1,·,·,·,·,·
Cc1nc2sc(-c3ccccc3)cc2c(=O)n1N=CN(C)C,-5,·,·,·,·,·
CC(C)Oc1ccc(N2CC(C(=O)Nc3ccc(N4CCOCC4)cc3)CC2=O)cc1 (stereo not drawn),-2,12*,12*,0,5,4
O=C(CNC(=O)C12CC3CC(CC(C3)C1)C2)NN=Cc1ccccn1,0,·,·,·,·,·
Cc1cc(OCCCn2ccnc2)ccc1[N+](=O)[O-],8,5,2,1,·,·
Cc1cccc(CC2S/C(=N/N=C/c3ccco3)N(c3ccccc3)C2=O)c1 (stereo not drawn),·,11*,4,1,0,-1
Cc1cccc(C(=O)N/N=C/c2ccc(OC3CSC3)cc2)c1,·,0,-2,-3,·,·
O=C1CCCC(O)=C1N=Nc1c(Cl)cc(Cl)cc1Cl,9,10*,5,5,-4,-2
FC(F)(F)C1=CC(c2ccc(Cl)cc2)=NCCN1,12,11*,4,8,7,6
CN(C)c1ccc(O)c2c1CC1CC3[C@@H](N(C)C)C(=O)C(C(N)=O)=C(O)[C@]3(O)C(=O)C1=C2O (stereo partly drawn),3,17*,1,-18,-3,-7
COc1ccc(C(C)=NNC(=O)CNC(=O)c2cccnc2)cc1OC,3,·,·,·,·,·
COc1ccc(CS(=O)(=O)c2ncn[nH]2)cc1,0,37*,6,0,20*,-3
CCOC(=O)NCc1ccc(S(=O)(=O)Nc2ccc(C)cc2)cc1,5,13*,4,-4,-7,-4
Cc1ccccc1-n1ccnc1SCC(=O)O,-4,8,12*,2,-4,-5
O=C(CSc1nnnn1-c1ccccc1)NCC1(N2CCOCC2)CCCCC1,5,-4,-1,-43,·,·
Cc1ccc(-c2csc3nc(-c4ccncc4)[nH]c(=O)c23)cc1,-139,-85,-143,·,·,·
CC1(C)Cc2ccccc2C(NN=Cc2ccc([N+](=O)[O-])cc2)=N1,-2,·,·,·,·,·
COC(=O)C1=C(C)N(C)C(=NCc2cc(OC)c(OC)c(OC)c2)NC1c1ccc(Cl)cc1 (stereo not drawn),·,4,13*,·,5,0
CCCCCC(=O)NN=Cc1ccc(N(C)C)cc1,-226.0,·,·,·,·,·
Cc1cc(N2CCN(C(=O)Oc3ccc(C(F)(F)F)cc3)CC2)c2ccccc2n1,·,-1,1,·,·,·
COc1ccc(NC(=O)c2cc(-c3ccc(OC)c(OC)c3)on2)cc1OC,-14,10.0*,10,2,-155,-194
Cc1csc2nc(CSc3nc4ccccc4o3)cn12,2,0,0,-4,·,·
COc1ccc(S(C)(=O)=O)cc1S(C)(=O)=O,6,9.5*,8,4,-5,-2
CC(CC(=O)NC1CCCCC1)=NNC(=O)c1ccccn1,2,·,·,·,·,·
SMILES,UCH37 DUB inh,PLC-gamma1 inh,PLCb3 inh,Rpn11 block,PLCgamma1 ctr,PLCbeta3 conf
CC(C)c1ccc(NC(=O)c2cccc(NC3=NC4CS(=O)(=O)CC4S3)c2)cc1 (stereo not drawn),1,9.6*,0,0,2,-1
c1ccc(C(c2nnnn2C2CCCC2)N2CCN(c3nc4ccccc4s3)CC2)cc1 (stereo not drawn),2,0,9,-3,·,·
CCOc1cc(Br)cc(C(c2c(C(=O)O)[nH]c3ccccc23)c2c(C(=O)O)[nH]c3ccccc23)c1O,7,28*,-10,18,48*,-4
O=S(=O)(c1ccccc1)c1cnn(-c2ccccc2)c1-c1ccc(F)cc1,-1,-2,15*,1,-6,13*
COc1ccc(OCCNc2cc(N3CCCCC3)ccc2[N+](=O)[O-])cc1,9,1,3,5,·,·
CC(C)NC(=O)c1cc2c(C(F)(F)F)nn(C)c2s1,6,0,5,-4,·,·
CCCCc1n[nH]c2c1/C(=N/O)CC(C)(C)C2,·,1,1,2,·,·
CC1Oc2ccccc2N(CC(=O)Nc2ccc3c(c2)OCO3)C1=O (stereo not drawn),1,5,6,-1,·,·
Cc1nn(Cc2ccccc2)c(C)c1C=NNC(=O)c1cccnc1,1,·,·,·,·,·
CC(=NN1CCN(Cc2ccccc2Cl)CC1)c1ccc(F)cc1,1,·,·,·,·,·
Cc1nn(-c2ccccc2)c(C)c1NC(=O)Cc1cccs1,9,-1,0,-3,·,·
CC(=NNC(=O)CCc1c(C)n[nH]c1C)c1ccc([N+](=O)[O-])cc1,6,·,·,·,·,·
